In brackets after ≈: the same amount, converted by molar mass. Activity calls are given as the source filed them. No cut-off for these calls is given here.
What was measured:
[1] = test system: Candida parapsilosis; assay: Antifungal activity against Candida parapsilosis ATCC 22019 assessed as decrease in fungal cell growth at 0.78 to 12.5 mg/L incubated for 24 hrs by CLSI broth dilution method; assay type: functional; settings: Lodderomyces parapsilosis, ATCC 22019, 24 h
Method in brief: (§1)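 Yeast broth dilution in RPMI 1640 with 2% glucose, compounds in DMSO. Yeasts pre-grown on Sabouraud dextrose agar. Growth read after 35 °C, 24 h.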

[2] = test system: Enterococcus faecium; assay: Antibacterial activity against Enterococcus faecium ATCC 6057 assessed as diameter of zone inhibition measured after 18 hrs by CLSI disc diffusion method; assay type: functional
Method in brief: (§2)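 Disc diffusion on Mueller-Hinton II agar. Compounds dissolved in DMSO. Strains stored at -80 °C and subcultured twice on tryptic soy agar before testing. Inhibition zones read after 35 °C, 18 h.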

[3] = test system: Bacillus subtilis; assay: Antibacterial activity against Bacillus subtilis ATCC 6633 assessed as diameter of zone inhibition measured after 18 hrs by CLSI disc diffusion method; assay type: functional; method in brief: as §2
[4] = test system: Klebsiella pneumoniae; settings: ATCC 13883
[5] = test system: Serratia marcescens; assay: Antibacterial activity against Serratia marcescens ATCC 13880 measured after 18 hrs by CLSI broth dilution method; assay type: functional; settings: ATCC 13880, 18 h
Method in brief: (§3)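 Broth MIC in Mueller-Hinton II broth following CLSI, compounds dissolved in DMSO. Strains subcultured twice on tryptic soy agar before testing. Growth read after 35 °C, 18 h.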

[6] = test system: Enterobacter cloacae; assay: Antibacterial activity against Enterobacter cloacae DSM 6234 measured after 18 hrs by CLSI broth dilution method; assay type: functional; settings: DSM 6234, 18 h; method in brief: as §3
[7] = test system: Meyerozyma guilliermondii; assay: Antifungal activity against Candida guilliermondii IBA 155 assessed as decrease in fungal cell growth at 0.78 to 12.5 mg/L incubated for 24 hrs by CLSI broth dilution method; assay type: functional; settings: IBA 155, 24 h; method in brief: as §1
[8] = test system: Stenotrophomonas maltophilia; assay: Antibacterial activity against Stenotrophomonas maltophilia ATCC 13637 assessed as diameter of zone inhibition measured after 18 hrs by CLSI disc diffusion method; assay type: functional; method in brief: as §2
[9] = test system: Serratia marcescens; assay: Antibacterial activity against Serratia marcescens ATCC 13880 assessed as fold reduction of MIC in presence of efflux pump inhibitor PAbetaN incubated for 18 hrs by broth microdilution method; assay type: functional
Method in brief: (§4)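 MICs determined with and without PAβN at 50 mg/L in Mueller-Hinton broth containing 1 mM MgSO₄. 2-fold serial dilutions per CLSI. Fold change taken from the paired MICs after 35 °C, 18 h.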

[10] = test system: Staphylococcus epidermidis; assay: Antibacterial activity against Staphylococcus epidermidis ATCC 12228 measured after 18 hrs by CLSI broth dilution method; assay type: functional; settings: ATCC 12228, 18 h; method in brief: as §3
[11] = test system: Staphylococcus epidermidis; assay: Antibacterial activity against Staphylococcus epidermidis ATCC 12228 assessed as diameter of zone inhibition measured after 18 hrs by CLSI disc diffusion method; assay type: functional; method in brief: as §2
[12] = test system: Proteus mirabilis; assay: Antibacterial activity against Proteus mirabilis ATCC 12453 assessed as fold reduction of MIC in presence of efflux pump inhibitor PAbetaN incubated for 18 hrs by broth microdilution method; assay type: functional; method in brief: as §4
[13] = test system: Meyerozyma guilliermondii; assay: Antifungal activity against Candida guilliermondii IBA 155 assessed as diameter of zone inhibition incubated for 24 hrs by CLSI disc diffusion method; assay type: functional
Method in brief: (§5)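 Yeast disc diffusion on Mueller-Hinton agar supplemented with 2% glucose and 0.5 mg/L methylene blue. Compounds in DMSO. Yeasts subcultured on Sabouraud dextrose agar before testing. Zones read after 35 °C, 24 h.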

[14] = test system: Proteus mirabilis; assay: Antibacterial activity against Proteus mirabilis ATCC 12453 assessed as diameter of zone inhibition measured after 18 hrs by CLSI disc diffusion method; assay type: functional; method in brief: as §2
[15] = test system: Proteus mirabilis; assay: Antibacterial activity against Proteus mirabilis ATCC 12453 measured after 18 hrs by CLSI broth dilution method; assay type: functional; settings: ATCC 12453, 18 h; method in brief: as §3
[16] = test system: Bordetella bronchiseptica; assay: Antibacterial activity against Bordetella bronchiseptica ATCC 4617 assessed as diameter of zone inhibition measured after 18 hrs by CLSI disc diffusion method; assay type: functional; method in brief: as §2
[17] = test system: Staphylococcus aureus; assay: Antibacterial activity against Staphylococcus aureus ATCC 6538P assessed as diameter of zone inhibition measured after 18 hrs by CLSI disc diffusion method; assay type: functional; method in brief: as §2
[18] = test system: Pichia kudriavzevii; assay: Antifungal activity against Candida krusei ATCC 6258 assessed as decrease in fungal cell growth at 0.78 to 12.5 mg/L incubated for 24 hrs by CLSI broth dilution method; assay type: functional; settings: ATCC 6258, 24 h; method in brief: as §1
[19] = test system: Staphylococcus aureus; assay: Antibacterial activity against Staphylococcus aureus ATCC 6538P measured after 18 hrs by CLSI broth dilution method; assay type: functional; method in brief: as §3
[20] = test system: Acinetobacter baumannii; assay: Antibacterial activity against Acinetobacter baumannii ATCC 19606 assessed as diameter of zone inhibition measured after 18 hrs by CLSI disc diffusion method; assay type: functional; method in brief: as §2
[21] = test system: Klebsiella pneumoniae; assay: Antibacterial activity against Klebsiella pneumoniae ATCC 13883 assessed as fold reduction of MIC in presence of efflux pump inhibitor PAbetaN incubated for 18 hrs by broth microdilution method; assay type: functional; method in brief: as §4
[22] = test system: Acinetobacter baumannii; assay: Antibacterial activity against Acinetobacter baumannii ATCC 19606 assessed as fold reduction of MIC in presence of efflux pump inhibitor PAbetaN incubated for 18 hrs by broth microdilution method; assay type: functional; method in brief: as §4
[23] = test system: Pseudomonas aeruginosa; assay: Antibacterial activity against Pseudomonas aeruginosa ATCC 27853 assessed as diameter of zone inhibition measured after 18 hrs by CLSI disc diffusion method; assay type: functional, organism-based; method in brief: as §2
[24] = test system: Candida tropicalis; assay: Antifungal activity against Candida tropicalis IBA 171 assessed as decrease in fungal cell growth at 0.78 to 12.5 mg/L incubated for 24 hrs by CLSI broth dilution method; assay type: functional; settings: IBA 171, 24 h; method in brief: as §1
[25] = test system: Enterococcus faecalis; assay: Antibacterial activity against Enterococcus faecalis ATCC 29212 measured after 18 hrs by CLSI broth dilution method; assay type: functional; settings: ATCC 29212, 18 h; method in brief: as §3
[26] = test system: Enterococcus faecium; assay: Antibacterial activity against Enterococcus faecium ATCC 6057 measured after 18 hrs by CLSI broth dilution method; assay type: functional; settings: ATCC 6057, 18 h; method in brief: as §3
[27] = test system: Candida tropicalis; assay: Antifungal activity against Candida tropicalis IBA 171 assessed as diameter of zone inhibition incubated for 24 hrs by CLSI disc diffusion method; assay type: functional; method in brief: as §5
[28] = test system: Enterococcus faecalis; assay: Antibacterial activity against Enterococcus faecalis ATCC 29212 assessed as diameter of zone inhibition measured after 18 hrs by CLSI disc diffusion method; assay type: functional; method in brief: as §2
[29] = test system: Burkholderia cepacia; assay: Antibacterial activity against Burkholderia cepacia ATCC 25416 assessed as diameter of zone inhibition measured after 18 hrs by CLSI disc diffusion method; assay type: functional; method in brief: as §2
[30] = test system: Enterobacter cloacae; assay: Antibacterial activity against Enterobacter cloacae DSM 6234 assessed as fold reduction of MIC in presence of efflux pump inhibitor PAbetaN incubated for 18 hrs by broth microdilution method; assay type: functional; method in brief: as §4
[31] = test system: Candida albicans; assay: Antifungal activity against Candida albicans ATCC 90028 assessed as diameter of zone inhibition incubated for 24 hrs by CLSI disc diffusion method; assay type: functional; method in brief: as §5
[32] = test system: Escherichia coli; assay: Antibacterial activity against Escherichia coli ATCC 25922 measured after 18 hrs by CLSI broth dilution method; assay type: functional; settings: ATCC 25922, 18 h; method in brief: as §3
[33] = test system: Stenotrophomonas maltophilia; assay: Antibacterial activity against Stenotrophomonas maltophilia ATCC 13637 assessed as fold reduction of MIC in presence of efflux pump inhibitor PAbetaN incubated for 18 hrs by broth microdilution method; assay type: functional; method in brief: as §4
[34] = test system: Pseudomonas aeruginosa; assay: Antibacterial activity against Pseudomonas aeruginosa ATCC 27853 measured after 18 hrs by CLSI broth dilution method; assay type: functional; settings: ATCC 27853, 18 h; method in brief: as §3

C[Si]1(C)OB(O)c2ccc(C(F)(F)F)cc21
MIC [1]: 100 µg/mL (≈ 406 µM)
diameter of the inhibition zone (DIZ) [2]: 14 mm
diameter of the inhibition zone (DIZ) [3]: 47 mm
DIZ [4]: inactive
MIC [5]: > 400 µg/mL
MIC [6]: > 400 µg/mL
MIC [7]: 200 µg/mL (≈ 813 µM)
diameter of the inhibition zone (DIZ) [8]: 14 mm
fold change (FC) [9]: 2
MIC [10]: 25 µg/mL (≈ 102 µM)
diameter of the inhibition zone (DIZ) [11]: 20 mm
fold change (FC) [12]: 2
diameter of the inhibition zone (DIZ) [13]: 16 mm
diameter of the inhibition zone (DIZ) [14]: inactive
MIC [15]: > 400 µg/mL
diameter of the inhibition zone (DIZ) [16]: inactive
diameter of the inhibition zone (DIZ) [17]: 20 mm
MIC [18]: 200 µg/mL (≈ 813 µM)
MIC [19]: 50 µg/mL (≈ 203 µM)
diameter of the inhibition zone (DIZ) [20]: 13 mm
fold change (FC) [21]: 16
fold change (FC) [22]: 16
diameter of the inhibition zone (DIZ) [23]: inactive
MIC [24]: 25 µg/mL (≈ 102 µM)
MIC [25]: 50 µg/mL (≈ 203 µM)
MIC [26]: 25 µg/mL (≈ 102 µM)
diameter of the inhibition zone (DIZ) [27]: 13 mm
diameter of the inhibition zone (DIZ) [28]: 12 mm
diameter of the inhibition zone (DIZ) [29]: inactive
fold change (FC) [30]: 16
diameter of the inhibition zone (DIZ) [31]: 14 mm
MIC [32]: > 400 µg/mL
fold change (FC) [33]: 16
MIC [34]: > 400 µg/mL

C[Si]1(C)OB(O)c2ccc(B(O)O)cc21
MIC [1]: 200 µg/mL (≈ 901 µM)
diameter of the inhibition zone (DIZ) [2]: 12 mm
diameter of the inhibition zone (DIZ) [3]: 19 mm
DIZ [4]: inactive
MIC [5]: > 400 µg/mL
MIC [6]: > 400 µg/mL
MIC [7]: > 400 µg/mL
diameter of the inhibition zone (DIZ) [8]: 12 mm
fold change (FC) [9]: 2
MIC [10]: 50 µg/mL (≈ 225 µM)
diameter of the inhibition zone (DIZ) [11]: 32 mm
fold change (FC) [12]: 4
diameter of the inhibition zone (DIZ) [13]: inactive
diameter of the inhibition zone (DIZ) [14]: inactive
MIC [15]: > 400 µg/mL
diameter of the inhibition zone (DIZ) [16]: inactive
diameter of the inhibition zone (DIZ) [17]: 14 mm
MIC [18]: 400 µg/mL (≈ 1800 µM)
MIC [19]: 200 µg/mL (≈ 901 µM)
diameter of the inhibition zone (DIZ) [20]: inactive
fold change (FC) [21]: 4
fold change (FC) [22]: 2
diameter of the inhibition zone (DIZ) [23]: inactive
MIC [24]: 200 µg/mL (≈ 901 µM)
MIC [25]: 200 µg/mL (≈ 901 µM)
MIC [26]: 200 µg/mL (≈ 901 µM)
diameter of the inhibition zone (DIZ) [27]: inactive
diameter of the inhibition zone (DIZ) [28]: inactive
diameter of the inhibition zone (DIZ) [29]: inactive
fold change (FC) [30]: 16
diameter of the inhibition zone (DIZ) [31]: inactive
MIC [32]: > 400 µg/mL
fold change (FC) [33]: 8
MIC [34]: > 400 µg/mL

Source: ChEMBL document CHEMBL4346672, “Antimicrobial and KPC/AmpC inhibitory activity of functionalized benzosiloxaboroles” (Eur J Med Chem, 2019)
